# This is a sample that favours compounds with a hit; in the whole collection about 9.4% have one here.
# CSC inhib = blocks cancer stem cells; inhibition, % at 7.5 µM; hit rate 1.1% among 300,000; AID 2717; cancer stem cell-like cells viability, luminescence; in the data active means inhibition above about 75%; inconclusive means no clear call, values can overlap the other calls; tested in HMLE shEcad cells
# Mdm2-MdmX inh = human Mdm2/MdmX binding inhibition | SaOS-2 split-luciferase Mdm2/MdmX complementation, luminescence | O15151+Q00987 | inhibition, % at 8 µM | hit rate 3% among 330,000 | AID 485346;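 active means inhibition of at least 50% at 8 µM in the primary screen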
# Target sequence (O15151 whole entry, looked up): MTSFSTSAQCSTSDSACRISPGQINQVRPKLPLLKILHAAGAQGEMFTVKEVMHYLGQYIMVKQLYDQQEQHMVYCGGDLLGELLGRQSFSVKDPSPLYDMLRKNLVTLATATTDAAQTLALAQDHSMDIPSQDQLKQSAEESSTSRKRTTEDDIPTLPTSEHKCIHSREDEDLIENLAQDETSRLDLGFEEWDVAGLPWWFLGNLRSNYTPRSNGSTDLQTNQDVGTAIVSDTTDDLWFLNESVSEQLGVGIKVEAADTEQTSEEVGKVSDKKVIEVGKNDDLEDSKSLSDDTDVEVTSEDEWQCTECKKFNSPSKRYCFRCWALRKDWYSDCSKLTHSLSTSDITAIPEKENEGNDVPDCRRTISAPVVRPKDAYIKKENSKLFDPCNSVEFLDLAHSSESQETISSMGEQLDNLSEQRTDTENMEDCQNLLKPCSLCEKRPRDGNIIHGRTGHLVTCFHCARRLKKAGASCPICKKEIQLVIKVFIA
# Target sequence (Q00987 whole entry, looked up): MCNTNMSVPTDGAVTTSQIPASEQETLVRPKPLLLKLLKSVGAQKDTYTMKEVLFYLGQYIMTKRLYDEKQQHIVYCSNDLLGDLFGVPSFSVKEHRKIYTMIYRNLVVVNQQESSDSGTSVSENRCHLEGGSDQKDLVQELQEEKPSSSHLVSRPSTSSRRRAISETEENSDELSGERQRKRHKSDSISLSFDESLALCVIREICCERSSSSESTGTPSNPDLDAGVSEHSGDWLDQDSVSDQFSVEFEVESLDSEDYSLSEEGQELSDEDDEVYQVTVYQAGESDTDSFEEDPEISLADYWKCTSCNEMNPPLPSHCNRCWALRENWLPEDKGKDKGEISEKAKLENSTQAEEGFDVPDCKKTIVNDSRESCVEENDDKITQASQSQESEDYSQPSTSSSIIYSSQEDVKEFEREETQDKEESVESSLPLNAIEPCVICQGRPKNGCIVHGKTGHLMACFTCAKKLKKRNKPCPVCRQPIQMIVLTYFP
# L major viab = Leishmania major promastigote growth inhibition; inhibition, % at 10 µM; Leishmania major promastigotes, resazurin fluorescence viability; hit rate 9% among 200,000; in the data active means inhibition above about 50%;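 further: promastigotes grown with compound for 44 hours at 28 °C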
# T cruzi inh = T. cruzi replication inhibition; T. cruzi beta-gal in NIH3T3, luminescence, 90 h; inhibition, % (concentration not given with the values); hit rate 1.4% among 300,000; AID 1885;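 active means mean inhibition across valid replicates above about 55%, limit read from the data; inconclusive means mean below that limit but half or more replicates reach it; inactive means mean below it, under half of replicates reach it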;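 further: signal also drops with host cell toxicity which is not excluded here; 0% = plate median of DMSO wells and 100% = zero luminescence signal; higher percent means less beta-gal luminescence so fewer parasites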
#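 Assay system: NIH/3T3 fibroblasts plus reporter T. cruzi. Amount: NIH/3T3 cells, 5,000 per well. Buffer or medium: DMEM, 2% fetal bovine serum. Doses: compound pinned at 50 nL/well, DMSO. Schedule: ≥90 h infection period, 3 h prior cell attachment. Signal: luminescent β-galactosidase signal after 60 min lysis. Read-out: parasite load inhibition, %.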
# Beta apoptosis = beta cell apoptosis inhibition; INS-1E cytokine-induced death, ATP luminescence, 48 h; percent of positive-control rescue, neutral wells zero; protection from apoptosis, % (concentration not given with the values); hit rate 0.8% among 300,000;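 active means Every replicate reaches about 75%, or at least half do and their mean reaches it too, limit read from the data; inconclusive means At least half of replicates reach the limit but their mean does not; inactive means Under half of replicates reach the limit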;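 further: 0% = cytokine-treated negative control wells and 100% = positive control rescue; higher means more ATP so stronger rescue from cytokine killing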
# SKKanGAS inh = SKKanGAS growth inhibition; inhibition, % at 7.5 µM; hit rate 1.3% among 300,000; S. pyogenes SKKanGAS, kanamycin growth, BacTiter-Glo, 6 h;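 active means mean replicate score, as percent of positive control median, at least 50; inconclusive means mean below 50 but one replicate at or above 50; inactive means mean and every replicate below 50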;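 further: strain carries kanamycin resistance gene driven by streptokinase promoter and grows in 40 µg/ml kanamycin; loss of luminescence reflects streptokinase promoter inhibition or plain growth inhibition; 0% = median of DMSO wells and 100% = positive control at its reference dose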
# Active calls of the source: *; ? = inconclusive; . = no result shown.
SMILES,CSC inhib,Mdm2-MdmX inh,L major viab,T cruzi inh,Beta apoptosis,SKKanGAS inh
Cc1ccc(C(=O)O/N=C(\N)c2cccc([N+](=O)[O-])c2)cc1,-17.6,9.6,11.4,-2.1,-10.6,-1.9
Cn1c(N2CCOCC2)c(/C=N/OC(=O)c2cccnc2Cl)c2ccccc21,.,.,100.1*,6.9,.,-4.0
CCCCNC(=O)c1cn(CC(C)C)c(=O)c2c1c1ccccc1n2C,-2.0,14.8,.,4.0,5.3,53.8*
CC(=O)Nc1cccc(OCCCNC(=O)C2CCC2)c1,-4.7,5.0,.,-16.5,-2.0,-4.8
Cc1cccc(N2CC(C(=O)Nc3ccccc3N3CCOCC3)CC2=O)c1C (stereo not given),7.9,3.0,.,.,-2.0,.
Cc1cc(C)cc(C(=O)OCC(=O)Nc2cccc(S(=O)(=O)NC3=NCCCCC3)c2)c1,4.9,28.7,52.1*,-6.3,0.4,-1.2
COC(=O)c1c(NC(=O)c2ccccc2)sc2c1CC(C)(C)OC2,79.8*,-9.3,-4.1,-17.1,-1.9,-3.1
CN(C)CCCN(C(=O)COc1ccc(Cl)cc1)c1nc2cc3c(cc2s1)OCO3,-3.8,29.2,.,23.3,113.6*,5.4
Cc1ccc(N2C(=O)C3C4C=CC(CNC(=S)Nc5cccc(Cl)c5)(O4)C3C2=O)cc1 (stereo not given),7.7,-14.6,79.1*,-0.2,0.9,6.0
Cc1cccc(C)c1NC(=O)CCCN1CC(C)OC(C)C1 (stereo not given),-3.1,2.1,65.7*,-5.7,.,1.4
C/C(CC1CC(C)OC1=O)=N\NC(N)=S (stereo not given),-17.0,-6.4,-8.1,-9.4,-1.0,-2.7
CCN(CC)CCCNC(=O)c1ccc(OCC(=O)Nc2ccccc2C(F)(F)F)c(OC)c1,-14.3,-25.7,44.7,54.8*,-4.7,-14.2
O=C(Nc1ccc(CN2CCOCC2)cc1)c1ccc(-c2cccc(Cl)c2)o1,51.5,-5.0,99.4*,37.3,7.0,0.7
Nc1ccc(C23CC4CC(CC(CO)(C4)C2)C3)cc1,-11.8,10.1,-3.8,-0.2,8.5,3.8
COc1cccc(NC(=O)COC(=O)Cn2c(C)csc2=O)c1,-15.1,12.7,.,.,-3.1,.
COc1ccccc1NS(=O)(=O)c1cc(NC(=O)c2ccc3c(c2)OCCO3)ccc1C,12.3,35.8,57.8*,7.2,4.2,34.0
CCCC(=O)Nc1cc(-c2nc3ncccc3o2)ccc1C,4.9,15.9,89.1*,-10.8,-6.0,3.2
COc1ccc(-c2c(C#Cc3ccsc3)c3cc(Br)ccc3n2C)cc1,32.9,-0.1,.,.,-2.9,.
O=C(CN1C(=O)NC2(CCCCC2)C1=O)Nc1cccc(Cl)c1Cl,.,-4.0,.,.,-3.2,.
Cc1ccc(C)c(NC(=O)CSc2nnc(-c3n[nH]c4ccccc34)o2)c1,8.5,-11.6,59.8*,-12.1,-7.8,0.4
Cc1ccc(C(=O)NCC(=O)OCC(=O)c2c(N)n(C)c(=O)n(C)c2=O)cc1C,-21.3,0.8,.,.,-2.9,.
COc1cc(OC)c(C(=O)OCC(=O)Nc2nnc(-c3ccccc3)o2)cc1OC,.,-2.1,.,.,-1.7,.
CC(=O)NCCOC(=O)c1nn(Cc2ccccc2)c(=O)c2ccccc12,.,-4.4,.,-59.1,-3.4,0.0
Cc1nc(-c2ccc(NC(=O)c3ccc(Br)o3)cc2)cs1,40.2,-190.8,.,4.7,-6.3,20.5
CCCCCCCC(=O)NNC(=O)c1c(O)c2ccccc2[nH]c1=O,-2.7,23.6,.,-5.6,3.6,31.0
SMILES,CSC inhib,Mdm2-MdmX inh,L major viab,T cruzi inh,Beta apoptosis,SKKanGAS inh
Cn1c(CC(=O)NNC(=O)c2ccccc2[N+](=O)[O-])nc2ccccc21,.,1.8,.,.,.,.
O=C/C(=C\Nc1ccc(S(=O)(=O)CCO)cc1)c1nc2cc(Cl)ccc2o1,-3.8,-2.7,9.7,-2.6,1.2,-12.0
COCCNC(=S)Nc1cc2oc3ccccc3c2cc1OC,-3.9,28.0,.,-16.3,-3.2,10.8
Cc1cccc(N(CC(=O)Nc2ccccc2-c2ccccc2)S(=O)(=O)c2ccccc2)c1C,18.1,16.7,50.1*,24.1,2.8,13.6
C=CCN(C(=O)CSC1=NC(=O)CN1C(C)=O)c1nc(C)c(-c2ccccc2)s1,28.1,0.6,89.1*,70.2*,-14.6,-14.9
CC(C)CCN1CCN(Cc2ccc(N3CCNC3=O)cc2)CC1CCO (stereo not given),13.1,2.2,-4.6,2.6,-4.4,-4.8
COCCCNC(=O)CCCn1c(=O)c2ccccc2n(Cc2cccc([N+](=O)[O-])c2)c1=O,-16.5,2.2,-3.1,6.3,-10.6,-5.9
COc1ccc(S(=O)(=O)NN(C)C(=O)c2nn(-c3ccccc3)ccc2=O)cc1,0.6,9.9,-3.9,-12.4,-0.8,9.9
Cc1ccc(Cc2cc(-c3ccc(C)cc3)n[nH]c2=O)cc1,-14.8,-7.9,.,4.2,-18.6,17.2
CCOC(=O)c1c(NC(=O)c2ccccc2C)sc2c1CC(C)(C)OC2,30.9,28.5,72.3*,13.6,.,-12.2
O=C(COn1nnc2ccc(C(F)(F)F)cc21)Nc1nnc(-c2ccccc2)o1,23.8,-2.9,-8.0,-19.9,-1.2,90.5*
O=C(Nc1ccc(Cl)cc1)/C(=C/c1ccc([N+](=O)[O-])cc1)c1nc2ccccc2s1,.,.,100.5*,.,.,.
CC(C)N(Cc1nccn1C)C(=O)c1ccc2oc(Cc3ccccc3)nc2c1,.,1.6,.,-6.4,.,1.1
CN(C)C(=O)c1nc2ccc(Cl)cn2c1CN1CCCC(OCc2ccccc2)C1 (stereo not given),3.9,7.5,14.6,12.2,-0.1,-2.8
CC1CC(C)(C)NC(=S)N1CCCC(=O)N1CCN(c2ccc(F)cc2)CC1 (stereo not given),0.5,8.9,82.5*,-15.5,-0.3,-9.3
Cc1ccc(-c2nnc(SCC(N)=O)nc2-c2ccc(C)cc2)cc1,-20.2,19.1,.,18.0,-0.9,10.0
Cc1ccc(S(=O)(=O)NCC(=O)OCC(=O)N(CCC#N)c2ccccc2)cc1,.,0.8,.,.,-0.7,.
CC(C)Cn1c(-c2cc([N+](=O)[O-])ccc2Cl)nc2c1c(=O)[nH]c(=O)n2Cc1ccccc1,-7.2,16.5,19.3,38.8,12.1,0.8
Cc1cc(OC(C)C(=O)Nc2ccccc2C(=O)N2CCCC2)ccc1Cl (stereo not given),-7.9,18.7,.,2.8,6.5,4.3
Cc1cc(C)cc(NC(=O)C(OC(=O)c2ccc(NC(=O)CC#N)cc2)c2ccccc2)c1 (stereo not given),.,1.5,.,-4.5,6.4,56.7*
Cc1noc(C)c1CSCC(=O)Nc1nc2c(F)cc(F)cc2s1,-1.1,-42.7,.,.,4.2,.
OC(COc1ccc(CNCc2cccnc2)cc1)CN1CCc2ccccc2C1 (stereo not given),-17.4,20.8,89.5*,?,-3.0,-1.9
Cc1cc(Cl)ccc1OCC(=O)N1CCCN(C(=O)COc2ccc(Cl)cc2C)CC1,-2.2,24.8,91.6*,-6.9,4.9,11.1
CN(C)CCNC(=O)c1ccc(CS(=O)(=O)c2ccc(Br)cc2)o1,22.9,16.1,77.4*,-11.0,-1.4,-9.7
O/N=C/c1ccccc1OCc1ccc(Cl)cc1,1.2,-12.8,7.0,12.5,-10.3,8.4
CCOC(=O)N1CCN(C(=O)c2ccc3c(c2)NC(=O)/C(=C\c2cccc(C)c2)S3)CC1,32.8,26.3,.,21.2,10.3,92.3*
Clc1cc(/C=N\NC2=NCCN2)cc(Cl)n1,-16.3,24.2,.,69.8*,-7.0,-1.5
